# Results taken from ChEMBL document CHEMBL1629431, “Synthesis and antitumor activity of some 2, 3-disubstituted quinazolin-4(3H)-ones and 4, 6- disubstituted- 1, 2, 3, 4-tetrahydroquinazolin-2H-ones” (2010).
# What was measured:
# Assay type in all cases: functional
# CCRF-CEM = experiment: Growth inhibition of human CCRF-CEM cells at 10 uM after 48 hrs by coulter counter method; details: read-out: GI
# Summary of the method: (§1)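 Single high-dose NCI 60-cell-line panel screen across nine tumor subpanels. Test solutions (0.2 mL) were added in duplicate to wells holding 1.8 mL of culture at 6 × 10⁴ cells/mL. Controls got PBS and DMSO at identical dilutions. Incubation was 48 h at 37 °C in humidified 5% CO₂. Cells were diluted 10-fold in saline, Coulter-counted and dilution-corrected. Results were expressed as percent growth inhibition versus control.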
# M14 = experiment: Growth inhibition of human M14 cells at 10 uM after 48 hrs by coulter counter method; details: M14, 48 h, read-out: GI; summary of the method: as §1
# KM12 = experiment: Growth inhibition of human KM12 cells at 10 uM after 48 hrs by coulter counter method; details: KM12, 48 h, read-out: GI; summary of the method: as §1
# OVCAR-8 = experiment: Growth inhibition of human OVCAR8 cells at 10 uM after 48 hrs by coulter counter method; details: OVCAR-8, 48 h, read-out: GI; summary of the method: as §1
# NCI-H226 = experiment: Growth inhibition of human NCI-H226 cells at 10 uM after 48 hrs by coulter counter method; details: NCI-H226, 48 h, read-out: GI; summary of the method: as §1
# COLO 205 = experiment: Growth inhibition of human COLO205 cells at 10 uM after 48 hrs by coulter counter method; details: COLO 205, 48 h, read-out: GI; summary of the method: as §1
# UACC-62 = experiment: Growth inhibition of human UACC62 cells at 10 uM after 48 hrs by coulter counter method; details: UACC-62, 48 h, read-out: GI; summary of the method: as §1
# T47D = experiment: Growth inhibition of human T47D cells at 10 uM after 48 hrs by coulter counter method; details: read-out: GI; summary of the method: as §1
# MOLT-4 = experiment: Growth inhibition of human MOLT4 cells at 10 uM after 48 hrs by coulter counter method; details: MOLT-4, 48 h, read-out: GI; summary of the method: as §1
# NCI-H522 = experiment: Growth inhibition of human NCI-H522 cells at 10 uM after 48 hrs by coulter counter method; details: NCI-H522, 48 h, read-out: GI; summary of the method: as §1
# OVCAR-4 = experiment: Growth inhibition of human OVCAR4 cells at 10 uM after 48 hrs by coulter counter method; details: OVCAR-4, 48 h, read-out: GI; summary of the method: as §1
# MDA-MB-468 = experiment: Growth inhibition of human MDA-MB-468 cells at 10 uM after 48 hrs by coulter counter method; details: MDA-MB-468, 48 h, read-out: GI; summary of the method: as §1
# MCF7 = experiment: Growth inhibition of human MCF7 cells at 10 uM after 48 hrs by coulter counter method; details: MCF7, 48 h, read-out: GI; summary of the method: as §1
# HL-60(TB) = experiment: Growth inhibition of human HL-60(TB) cells at 10 uM after 48 hrs by coulter counter method; details: HL-60, 48 h, read-out: GI
# Summary of the method: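 Part of the NCI 60-cell-line single-high-dose panel. Cells were seeded at 6 × 10⁴ cells/mL with test solution in duplicate wells, alongside PBS/DMSO controls at identical dilutions. Plates were held 48 h at 37 °C in a humidified 5% CO₂ incubator. Cells were then diluted 10-fold in saline and counted by Coulter counter, with counts corrected for dilution. Results are percent growth of treated cells, reported as GI %.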
# SR = experiment: Growth inhibition of human SR cells at 10 uM after 48 hrs by coulter counter method; details: read-out: GI; summary of the method: as §1
# SK-OV-3 = experiment: Growth inhibition of human SKOV3 cells at 10 uM after 48 hrs by coulter counter method; details: SK-OV-3, 48 h, read-out: GI; summary of the method: as §1
# U-251 = experiment: Growth inhibition of human U251 cells at 10 uM after 48 hrs by coulter counter method; details: U-251, 48 h, read-out: GI; summary of the method: as §1
# K562 = experiment: Growth inhibition of human K562 cells at 10 uM after 48 hrs by coulter counter method; details: K562, 48 h, read-out: GI; summary of the method: as §1
# A549 = experiment: Growth inhibition of human A549 cells at 10 uM after 48 hrs by coulter counter method; details: A549, 48 h, read-out: GI; summary of the method: as §1
# CAKI-1 = experiment: Growth inhibition of human Caki1 cells at 10 uM after 48 hrs by coulter counter method; details: CAKI-1, 48 h, read-out: GI; summary of the method: as §1
# NCI-H23 = experiment: Growth inhibition of human NCI-H23 cells at 10 uM after 48 hrs by coulter counter method; details: NCI-H23, 48 h, read-out: GI; summary of the method: as §1
# SF-268 = experiment: Growth inhibition of human SF268 cells at 10 uM after 48 hrs by coulter counter method; details: SF-268, 48 h, read-out: GI; summary of the method: as §1
# SNB-75 = experiment: Growth inhibition of human SNB75 cells at 10 uM after 48 hrs by coulter counter method; details: SNB-75, 48 h, read-out: GI; summary of the method: as §1
# 786-0 = experiment: Growth inhibition of human 786-0 cells at 10 uM after 48 hrs by coulter counter method; details: 786-0, 48 h, read-out: GI; summary of the method: as §1
# SF-539 = experiment: Growth inhibition of human SF539 cells at 10 uM after 48 hrs by coulter counter method; details: SF-539, 48 h, read-out: GI; summary of the method: as §1
# PC-3 = experiment: Growth inhibition of human PC3 cells at 10 uM after 48 hrs by coulter counter method; details: PC-3, 48 h, read-out: GI; summary of the method: as §1
# SK-MEL-2 = experiment: Growth inhibition of human SK-MEL-2 cells at 10 uM after 48 hrs by coulter counter method; details: SK-MEL-2, 48 h, read-out: GI; summary of the method: as §1
# HCT-116 = experiment: Growth inhibition of human HCT116 cells at 10 uM after 48 hrs by coulter counter method; details: HCT-116, 48 h, read-out: GI; summary of the method: as §1
# MDA-MB-231 = experiment: Growth inhibition of human MDA-MB-231 cells at 10 uM after 48 hrs by coulter counter method; details: MDA-MB-231, 48 h, read-out: GI; summary of the method: as §1
# SN12C = experiment: Growth inhibition of human SN12C cells at 10 uM after 48 hrs by coulter counter method; details: read-out: GI; summary of the method: as §1
# UO-31 = experiment: Growth inhibition of human UO31 cells at 10 uM after 48 hrs by coulter counter method; details: UO-31, 48 h, read-out: GI; summary of the method: as §1
# IGROV-1 = experiment: Growth inhibition of human IGROV1 cells at 10 uM after 48 hrs by coulter counter method; details: IGROV-1, 48 h, read-out: GI; summary of the method: as §1
# [1] = Growth inhibition of human Hs 578T cells at 10 uM after 48 hrs by coulter counter method; details: read-out: GI; summary of the method: as §1
# SK-MEL-28 = experiment: Growth inhibition of human SK-MEL-28 cells at 10 uM after 48 hrs by coulter counter method; details: SK-MEL-28, 48 h, read-out: GI; summary of the method: as §1
smiles,measurement,setting,value
COc1ccc(-n2c(SC)nc3ccccc3c2=O)cc1,inhibition of growth at 10 µM,CCRF-CEM,30%
same,inhibition of growth at 10 µM,M14,30%
same,inhibition of growth at 10 µM,KM12,30%
same,inhibition of growth at 10 µM,OVCAR-8,30%
same,inhibition of growth at 10 µM,NCI-H226,30%
same,inhibition of growth at 10 µM,COLO 205,30%
same,inhibition of growth at 10 µM,UACC-62,30%
same,inhibition of growth at 10 µM,T47D,30%
same,inhibition of growth at 10 µM,MOLT-4,30%
same,inhibition of growth at 10 µM,NCI-H522,30%
same,inhibition of growth at 10 µM,OVCAR-4,30%
same,inhibition of growth at 10 µM,MDA-MB-468,30%
same,inhibition of growth at 10 µM,MCF7,30%
same,inhibition of growth at 10 µM,HL-60(TB),30%
same,inhibition of growth at 10 µM,SR,30%
same,inhibition of growth at 10 µM,SK-OV-3,30%
same,inhibition of growth at 10 µM,U-251,30%
same,inhibition of growth at 10 µM,K562,30.1%
same,inhibition of growth at 10 µM,A549,30%
same,inhibition of growth at 10 µM,CAKI-1,30%
same,inhibition of growth at 10 µM,NCI-H23,30%
same,inhibition of growth at 10 µM,SF-268,30%
same,inhibition of growth at 10 µM,SNB-75,30%
same,inhibition of growth at 10 µM,786-0,30%
same,inhibition of growth at 10 µM,SF-539,30%
same,inhibition of growth at 10 µM,PC-3,30%
same,inhibition of growth at 10 µM,SK-MEL-2,30%
same,inhibition of growth at 10 µM,HCT-116,30%
same,inhibition of growth at 10 µM,MDA-MB-231,30%
same,inhibition of growth at 10 µM,SN12C,30%
same,inhibition of growth at 10 µM,UO-31,30%
same,inhibition of growth at 10 µM,IGROV-1,30%
same,inhibition of growth at 10 µM,[1],30%
same,inhibition of growth at 10 µM,SK-MEL-28,30%
COc1ccc(C(=O)CSc2nc3ccccc3c(=O)n2-c2ccc(Cl)cc2)cc1,inhibition of growth at 10 µM,M14,38.4%
same,inhibition of growth at 10 µM,KM12,30%
same,inhibition of growth at 10 µM,OVCAR-8,76.2%
same,inhibition of growth at 10 µM,NCI-H226,30%
same,inhibition of growth at 10 µM,COLO 205,48.9%
same,inhibition of growth at 10 µM,UACC-62,42.2%
same,inhibition of growth at 10 µM,T47D,30%
same,inhibition of growth at 10 µM,MOLT-4,30%
same,inhibition of growth at 10 µM,NCI-H522,< 30%
same,inhibition of growth at 10 µM,OVCAR-4,53.5%
same,inhibition of growth at 10 µM,MDA-MB-468,35.4%
same,inhibition of growth at 10 µM,MCF7,30%
same,inhibition of growth at 10 µM,HL-60(TB),30%
same,inhibition of growth at 10 µM,SR,30%
same,inhibition of growth at 10 µM,SK-OV-3,44.7%
same,inhibition of growth at 10 µM,U-251,65.1%
same,inhibition of growth at 10 µM,NCI-H23,30%
same,inhibition of growth at 10 µM,SF-268,48.8%
same,inhibition of growth at 10 µM,SNB-75,71.1%
same,inhibition of growth at 10 µM,786-0,41.3%
same,inhibition of growth at 10 µM,SF-539,48.6%
same,inhibition of growth at 10 µM,PC-3,30%
same,inhibition of growth at 10 µM,SK-MEL-2,34.2%
same,inhibition of growth at 10 µM,HCT-116,30%
same,inhibition of growth at 10 µM,MDA-MB-231,40.9%
same,inhibition of growth at 10 µM,SN12C,30%
same,inhibition of growth at 10 µM,UO-31,37.2%
same,inhibition of growth at 10 µM,IGROV-1,48.9%
same,inhibition of growth at 10 µM,[1],30%
same,inhibition of growth at 10 µM,SK-MEL-28,37.3%
